Reference: ChEMBL document CHEMBL1146721, “Discovery and structure-activity relationship of coumarin derivatives as TNF-alpha inhibitors” (Bioorg Med Chem Lett, 2004)

These molecules were tested on Rattus norvegicus (assay: Tested in vivo for inhibition of serum tumor necrosis factor alpha production in rats at 100 mg/kg subcutaneous dose). Settings: sc.
Assay type: functional
Procedure, shortened: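 LPS (E. coli B055/B5, 0.1 mg/kg) challenge given […] sc compound, usually in 20% EtOH/80% PEG400; pyridine-containing compounds given in saline as in situ HCl salts. Serum TNF-α measured by ELISA 90 min later. Percent inhibition at 100 mg/kg calculated against an untreated control.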
For `Cc1c(Cc2cccnc2)c(=O)oc2cc(OC(=O)N(C)C)ccc12`, the inhibition in vivo at 100 mg/kg was 86%.
`Cc1c(Cc2ccc(F)cc2)c(=O)oc2cc(OC(=O)N(C)C)ccc12` was tested, and the inhibition in vivo at 100 mg/kg was 42%.
`Cc1c(Cc2ccccc2)c(=O)oc2cc(OC(=O)N(C)C)c(Cl)cc12` gave an inhibition in vivo at 100 mg/kg of 57%.
Molecule `Cc1c(Cc2cccnc2)c(=O)oc2cc(OC(=O)N(C)C)c(Cl)cc12` has an inhibition in vivo at 100 mg/kg of 86%.

These molecules were tested on PBMC (assay: In vitro inhibition of tumor necrosis factor alpha production in LPS-challenged human peripheral blood mononuclear cells). Settings: not given.
Assay type: functional, cell-based
Procedure, shortened: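 Human PBMC at 5 × 10⁵ cells/mL in RPMI1640 with 5% heat-inactivated FCS and antibiotics, pretreated with compound in DMSO for 60 min at 37 °C. Then stimulated with Salmonella minnesota R595 LPS (final 100 ng/mL) and cultured overnight. Supernatant TNF-α measured by human TNF-α ELISA; IC50 derived.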
In the case of `Cc1c(Cc2ccccc2)c(=O)oc2c(C)c(OC(=O)N(C)C)ccc12`, the IC50 is reported as 10.3 µM.
In the case of `Cc1c(Cc2ccccc2)c(=O)oc2cc(OC(=O)N(C)C)c(I)cc12`, the IC50 is reported as 0.06 µM.
For `CN(C)C(=O)Oc1ccc2c(CC(O)c3ccc(C#N)cc3)c(Cc3ccccc3)c(=O)oc2c1` (stereo not drawn), the IC50 was 28.3 µM.
Work on `Cc1c(Cc2cccnc2)c(=O)oc2cc(OC(=O)N(C)C)ccc12` yielded an IC50 of 2.7 µM.
Molecule `Cc1c(-c2ccc(N)cc2)c(=O)oc2cc(OC(=O)N(C)C)ccc12` has an IC50 of 5.2 µM.
`CN(C)C(=O)Oc1ccc2c(-c3ccc(F)cc3)c(Cc3ccccc3)c(=O)oc2c1` was tested, and the IC50 was 41.7 µM.
`Cc1c(Cc2ccccc2)c(=O)oc2cc(OC(=O)N(C)C)c(C#N)cc12` was tested, and the IC50 was 0.85 µM.
For `CN(C)C(=O)Oc1ccc2cc(Cc3ccccc3)c(=O)oc2c1`, the IC50 was > 50 µM.
With `CCc1c(Cc2ccccc2)c(=O)oc2cc(OC(=O)N(C)C)ccc12` the IC50 was 1.7 µM.
In the case of `C=CCCC(O)Cc1c(Cc2ccccc2)c(=O)oc2cc(OC(=O)N(C)C)ccc12` (stereo not drawn), the IC50 is reported as 48.4 µM.
`Cc1c(Cc2ccccc2)c(=O)oc2cc(OC(=O)N(C)C)c(C(=O)O)cc12` was tested, and the IC50 was > 50 µM.
For `CCOC(=O)CC(=O)Nc1cccc(Cc2c(C)c3cc(Cl)c(OC(=O)N(C)C)cc3oc2=O)c1`, the IC50 was 0.05 µM.
With `CN(C)C(=O)Oc1ccc2c(CCO)c(Cc3ccccc3)c(=O)oc2c1` the IC50 was 2.1 µM.
`CN(C)C(=O)Oc1ccc2c(CCc3ccccc3)c(Cc3ccccc3)c(=O)oc2c1` was tested, and the IC50 was > 50 µM.
In the case of `COC(=O)c1ccc(-c2c(C)c3ccc(OC(=O)N(C)C)cc3oc2=O)cc1`, the IC50 is reported as ≥ 50 µM.
`CN(C)C(=O)Oc1ccc2c(C(F)(F)F)c(Cc3ccc(F)cc3)c(=O)oc2c1` was tested, and the IC50 was > 50 µM.
For `COc1cc2c(C)c(Cc3ccccc3)c(=O)oc2cc1OC(=O)N(C)C`, the IC50 was 0.58 µM.
For `Cc1c(CCc2ccccc2)c(=O)oc2cc(OC(=O)N(C)C)ccc12`, the IC50 was > 50 µM.
With `CN(C)C(=O)Oc1ccc2c(CC(O)c3nccs3)c(Cc3ccccc3)c(=O)oc2c1` (stereo not drawn) the IC50 was 16.5 µM.
In the case of `Cc1c(Cc2ccccc2)c(=O)oc2cc(OC(=O)N(C)C)c([N+](=O)[O-])cc12`, the IC50 is reported as 0.12 µM.
In the case of `CCCCCc1c(C)c2ccc(OC(=O)N(C)C)cc2oc1=O`, the IC50 is reported as 22.8 µM.
In the case of `COc1cc(OC(=O)N(C)C)cc2oc(=O)c(Cc3ccccc3)c(C)c12`, the IC50 is reported as > 50 µM.
`Cc1c(Cc2ccccc2)c(=O)oc2cc(OC(=O)N(C)C)c(C=O)cc12` gave an IC50 of 9.8 µM.
In the case of `Cc1c(CN2CCOCC2)c(=O)oc2cc(OC(=O)N(C)C)ccc12`, the IC50 is reported as > 50 µM.
`Cc1cc(=O)oc2cc(OC(=O)N(C)C)ccc12` was tested, and the IC50 was > 50 µM.
In the case of `Cc1c(CN2CCCCC2)c(=O)oc2cc(OC(=O)N(C)C)ccc12`, the IC50 is reported as > 50 µM.
In the case of `CCc1cc2c(C)c(Cc3ccccc3)c(=O)oc2cc1OC(=O)N(C)C`, the IC50 is reported as 4.6 µM.
For `CN(C)C(=O)Oc1ccc2c(C(=O)O)c(Cc3ccccc3)c(=O)oc2c1`, the IC50 was > 50 µM.
Molecule `Cc1c(CC2CCCCC2)c(=O)oc2cc(OC(=O)N(C)C)ccc12` has an IC50 of 7.2 µM.
`Cc1c(Cc2ccccn2)c(=O)oc2cc(OC(=O)N(C)C)ccc12` was tested, and the IC50 was 6.5 µM.
With `CN(C)C(=O)Oc1ccc2c(CC(O)C3CCCCC3)c(Cc3ccccc3)c(=O)oc2c1` (stereo not drawn) the IC50 was > 50 µM.
With `Cc1c(-c2cccc(C(F)(F)F)c2)c(=O)oc2cc(OC(=O)N(C)C)ccc12` the IC50 was > 50 µM.
Molecule `CN(C)C(=O)Oc1ccc2c(-c3ccncc3)c(Cc3ccccc3)c(=O)oc2c1` has an IC50 of 4.9 µM.
For `Cc1c(Cc2ccc(F)cc2)c(=O)oc2cc(OC(=O)N(C)C)ccc12`, the IC50 was 0.32 µM.
In the case of `CN(C)C(=O)Oc1ccc2c(-c3ccccc3F)c(Cc3ccccc3)c(=O)oc2c1`, the IC50 is reported as 4.9 µM.
`CN(C)C(=O)Oc1ccc2c(-c3ccccc3)c(Cc3ccc(F)cc3)c(=O)oc2c1` gave an IC50 of 1.7 µM.
With `Cc1c(-c2ccc(C(F)(F)F)cc2)c(=O)oc2cc(OC(=O)N(C)C)ccc12` the IC50 was > 50 µM.
For `Cc1c(C)c2ccc(OC(=O)N(C)C)cc2oc1=O`, the IC50 was ≥ 50 µM.
`COc1ccccc1-c1c(C)c2ccc(OC(=O)N(C)C)cc2oc1=O` was tested, and the IC50 was 7.5 µM.
In the case of `COC(=O)c1cccc(-c2c(C)c3ccc(OC(=O)N(C)C)cc3oc2=O)c1`, the IC50 is reported as 1.7 µM.
For `Cc1c(Cc2ccccc2)c(=O)oc2cc(OC(=O)N(C)C)c(C(C)C)cc12`, the IC50 was 40.1 µM.
`Cc1cc2c(C)c(Cc3ccccc3)c(=O)oc2cc1OC(=O)N(C)C` showed an IC50 of 0.4 µM.
With `CCCCCCc1c(C)c2ccc(OC(=O)N(C)C)cc2oc1=O` the IC50 was 25.4 µM.
`CCCCc1c(C)c2ccc(OC(=O)N(C)C)cc2oc1=O` was tested, and the IC50 was 24.7 µM.
In the case of `Cc1c(-c2ccccc2)c(=O)oc2cc(OC(=O)N(C)C)ccc12`, the IC50 is reported as > 50 µM.
Work on `Cc1c(Cc2ccccc2)c(=O)oc2cc(OC(=O)N(C)C)c(Cl)cc12` yielded an IC50 of 0.09 µM.
Molecule `CCCc1c(Cc2ccccc2)c(=O)oc2cc(OC(=O)N(C)C)ccc12` has an IC50 of 0.78 µM.
For `CN(C)C(=O)Oc1ccc2c(-c3ccccn3)c(Cc3ccccc3)c(=O)oc2c1`, the IC50 was 18.7 µM.
For `COc1cccc(-c2c(C)c3ccc(OC(=O)N(C)C)cc3oc2=O)c1`, the IC50 was 3.2 µM.
With `Cc1c(Cc2ccccc2)c(=O)oc2cc(OC(=O)N(C)C)cc(F)c12` the IC50 was 0.44 µM.
`CC(=O)Nc1cccc(Cc2c(C)c3cc(Cl)c(OC(=O)N(C)C)cc3oc2=O)c1` gave an IC50 of 0.31 µM.
For `Cc1c(-c2cccc(N)c2)c(=O)oc2cc(OC(=O)N(C)C)ccc12`, the IC50 was 2.7 µM.
`Cc1c(Cc2ccncc2)c(=O)oc2cc(OC(=O)N(C)C)c(Cl)cc12` showed an IC50 of 0.13 µM.
For `CN(C)C(=O)Oc1ccc2c(-c3ccc(C(F)(F)F)cc3)c(Cc3ccccc3)c(=O)oc2c1`, the IC50 was > 50 µM.
In the case of `CN(C)C(=O)Oc1ccc2c(-c3cccc(C(F)(F)F)c3)c(Cc3ccccc3)c(=O)oc2c1`, the IC50 is reported as > 50 µM.
For `Cc1c(Cc2ccccc2)c(=O)oc2cc(OC(=O)N(C)C)ccc12`, the IC50 was 1.8 µM.
`Cc1c(Cc2cccnc2)c(=O)oc2cc(OC(=O)N(C)C)c(Cl)cc12` showed an IC50 of 0.45 µM.
With `Cc1c(-c2ccccc2N)c(=O)oc2cc(OC(=O)N(C)C)ccc12` the IC50 was 2.1 µM.
`Cc1c(Cc2ccncc2)c(=O)oc2cc(OC(=O)N(C)C)ccc12` gave an IC50 of 1.3 µM.
`Cc1c(Cc2ccccc2)c(=O)oc2cc(OC(=O)N(C)C)c(Br)cc12` was tested, and the IC50 was 0.06 µM.
For `Cc1c(-c2ccccc2C(F)(F)F)c(=O)oc2cc(OC(=O)N(C)C)ccc12`, the IC50 was ≥ 50 µM.
In the case of `COc1ccc(-c2c(C)c3ccc(OC(=O)N(C)C)cc3oc2=O)cc1`, the IC50 is reported as 5.6 µM.
For `CCCc1c(Cc2ccc(F)cc2)c(=O)oc2cc(OC(=O)N(C)C)ccc12`, the IC50 was 1.2 µM.

What follows are molecules tested on Rattus norvegicus (assay: Tested in vivo for inhibition of serum tumor necrosis factor alpha production in rats at 100 ug/kg subcutaneous dose). Settings: sc.
Assay type: functional
Procedure, shortened: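 LPS (E. coli B055/B5, 0.1 mg/kg) challenge given […] subcutaneous test compound, usually in 20% EtOH/80% PEG400; pyridine-containing compounds were given in saline as HCl salts formed in situ. Serum TNF-α was measured by ELISA 90 min later. Percent inhibition was calculated against an untreated control.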
Molecule `C[C@@H]1C[C@H]2[C@@H]3CCC4=CC(=O)C=C[C@]4(C)[C@@]3(F)[C@@H](O)C[C@]2(C)[C@@]1(O)C(=O)CO` [DEXAMETHASONE] has an inhibition in vivo at 0.1 mg/kg of 99%.
